Measurements from PMC7238799 (Pulmonary Circulation, 2020).

How the values were obtained:
[1] = cited from earlier work
[2] = Multiple ascending dose; type: in vivo, human; details: for Accumulation in plasma exposure (AUC): approximate
How it was run: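 Healthy subjects were randomized to test compound or placebo by oral immediate-release capsule in the fasted state. In Cohorts 1–2 (2:1), 50 µg QD escalated to 100, 200, 300 and 400 µg every sixth day if tolerated. In Cohort 3 (4:1), 10 µg BID escalated to 20, 30, 40, 50 and 70 µg. K₂EDTA blood was drawn pre-dose and 0.25–24 h post-dose.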

[3] = Single ascending dose; type: in vivo, human; details: for Tmax / AUC(0-inf) / AUC(0-t) / Cmax: both, human, plasma, po
How it was run: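 Healthy subjects received one oral immediate-release capsule dose of test compound (30–200 µg) or placebo, with food withheld 1 h after dosing. K₂EDTA blood was drawn pre-dose, at 0.25–120 h, then every 24 h through Day 14. Samples were chilled, centrifuged and frozen at –20 ℃. Plasma was assayed by LC-MS/MS (0.03–15.0 ng/mL). Noncompartmental, linear-trapezoidal parameters are reported as mean (SD), with Tmax as median (min–max).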

[4] = 10 µg BID, steady state, n = 20, mean (SD)
[5] = 30 µg QD, steady state, n = 3, mean (SD)
[6] = 40 µg BID, steady state, n = 9, mean (SD)
[7] = 50 µg BID, steady state, n = 6, mean (SD)
[8] = 50 µg QD, steady state, n = 16, mean (SD)
[9] = 100 µg QD, steady state, n = 7, mean (SD)
[10] = 300 µg QD, steady state, single subject
[11] = 400 µg QD, near steady-state (Day 21, first day at this dose), single subject

O=C(O)COC[C@H]1CC[C@H](COC(=O)N(c2ccccc2)c2ccc(Cl)cc2)CC1 [ralinepag]
Enterohepatic recirculation ([1]; animals): observed
Oral bioavailability ([1]; mouse, rat, dog, and monkey): moderate to high
Mean steady-state accumulation of total plasma exposure (AUC) ([2]; 10 µg BID): 2.64 fold
Accumulation ratio Rac(Cmax) [2, 4]: 2.07 (0.40)
PTR (peak-to-trough plasma concentration ratio) [2, 4]: 2.04 (0.32)
PTR (peak-to-trough plasma concentration ratio) ([2]; 20 µg BID, steady state, n = 20, mean (SD)): 1.97 (0.26)
PTR (peak-to-trough plasma concentration ratio) ([2]; 30 µg BID, steady state, n = 10, mean (SD)): 1.95 (0.22)
Ctrough,ss [2, 5]: 0.72 (0.20) ng/mL
PTR (peak-to-trough plasma concentration ratio) [2, 5]: 3.34 (1.20)
Ctrough,ss [2, 6]: 1.51 (0.57) ng/mL
PTR (peak-to-trough plasma concentration ratio) [2, 6]: 2.28 (0.40)
Ctrough,ss [2, 7]: 2.32 (0.78) ng/mL
PTR (peak-to-trough plasma concentration ratio) [2, 7]: 2.00 (0.43)
Mean EHL ([2]; 50 µg QD): 18.4 h
Mean steady-state accumulation of total plasma exposure (AUC) ([2]; 50 µg QD): 1.69 fold
Accumulation ratio Rac(AUC) [2, 8]: 1.69 (0.24)
Accumulation ratio Rac(Cmax) [2, 8]: 1.54 (0.31)
Ctrough,ss [2, 8]: 0.76 (0.37) ng/mL
PTR (peak-to-trough plasma concentration ratio) [2, 8]: 4.33 (2.12)
PTR (peak-to-trough plasma concentration ratio) ([2]; 70 µg BID, steady state, single subject): 2.36
Ctrough,ss [2, 9]: 1.39 (0.68) ng/mL
PTR (peak-to-trough plasma concentration ratio) [2, 9]: 4.49 (2.66)
Ctrough,ss [2, 10]: 5.14 ng/mL
PTR (peak-to-trough plasma concentration ratio) [2, 10]: 3.42
Ctrough,ss [2, 11]: 6.13 ng/mL
PTR (peak-to-trough plasma concentration ratio) [2, 11]: 3.70
Dose proportionality of Cmax,ss, Ctrough,ss and AUC0–τ,ss ([2]; 10–50 µg BID dose range): approximately dose proportional
Dose proportionality of Cmax,ss, Ctrough,ss and AUC0–τ,ss ([2]; 50–300 µg QD dose range): approximately dose-proportional
Accumulation in plasma exposure (AUC) ([2]; BID (Q12 hours) dosing): ~2.6 fold
Steady-state peak-to-trough ratio, range across doses ([2]; BID dosing, Cohort 3): 1.95–2.36
Accumulation in plasma exposure (AUC) ([2]; QD (Q24 hours) dosing): ~1.7 fold
Steady-state peak-to-trough ratio, range across doses ([2]; QD dosing, Cohorts 1 and 2 combined): 3.34–4.49
Half-life ([2]; both, human, plasma, oral): 17.5 to 18.4 h
AUC ([2]; human, plasma, oral, 10 ug, AUC0–τ, 10 µg BID, Study Day 1 (non-steady-state), τ 12 h, n = 20, mean (SD)): 2.51 ng·h/mL
AUC ([2]; human, plasma, oral, 10 ug, AUC0–τ,ss, 10 µg BID, steady state, τ 12 h, n = 20, mean (SD)): 6.68 ng·h/mL
Cmax ([2]; human, plasma, oral, 10 ug, Cmax, 10 µg BID, Study Day 1 (non-steady-state), n = 20, mean (SD)): 0.412 ng/mL
Cmax ([2]; human, plasma, oral, 10 ug, Cmax,ss, 10 µg BID, steady state, n = 20, mean (SD)): 0.86 ng/mL
Tmax ([2]; human, plasma, oral, 10 ug, Tmax, 10 µg BID, Study Day 1 (non-steady-state), n = 20, median (min–max)): 1 h
Tmax ([2]; human, plasma, oral, 10 ug, Tmax,ss, 10 µg BID, steady state, n = 20, median (min–max)): 1 h
Cmax ([2]; human, plasma, oral, 20 ug, Cmax,ss, 20 µg BID, steady state, n = 20, mean (SD)): 1.8 ng/mL
AUC ([2]; human, plasma, oral, 30 ug, AUC0-τ,ss, 30 µg QD, steady state, τ 24 h, n = 3, mean (SD)): 24.8 ng·h/mL
Cmax ([2]; human, plasma, oral, 30 ug, Cmax,ss, 30 µg BID, steady state, n = 10, mean (SD)): 2.12 ng/mL
Cmax ([2]; human, plasma, oral, 30 ug, Cmax,ss, 30 µg QD, steady state, n = 3, mean (SD)): 2.29 ng/mL
Tmax ([2]; human, plasma, oral, 30 ug, Tmax,ss, 30 µg QD, steady state, n = 3, median (min – max)): 1 h
Cmax ([2]; human, plasma, oral, 40 ug, Cmax,ss, 40 µg BID, steady state, n = 9, mean (SD)): 3.31 ng/mL
AUC ([2]; human, plasma, oral, 50 ug, AUC0-τ, 50 µg QD, Study Day 1 (non-steady-state), τ 24 h, n = 20, mean (SD)): 15.9 ng·h/mL
AUC ([2]; human, plasma, oral, 50 ug, AUC0-τ,ss, 50 µg QD, steady state, τ 24 h, n = 16, mean (SD)): 26.2 ng·h/mL
AUC ([2]; human, plasma, oral, 50 ug, AUC0–τ,ss, 50 µg BID, steady state, τ 12 h, n = 6, mean (SD)): 36 ng·h/mL
Cmax ([2]; human, plasma, oral, 50 ug, Cmax, 50 µg QD, Study Day 1 (non-steady-state), n = 20, mean (SD)): 1.88 ng/mL
Cmax ([2]; human, plasma, oral, 50 ug, Cmax,ss, 50 µg BID, steady state, n = 6, mean (SD)): 4.43 ng/mL
Cmax ([2]; human, plasma, oral, 50 ug, Cmax,ss, 50 µg QD, steady state, n = 16, mean (SD)): 2.74 ng/mL
Tmax ([2]; human, plasma, oral, 50 ug, Tmax, 50 µg QD, Study Day 1 (non-steady-state), n = 20, median (min – max)): 2 h
Tmax ([2]; human, plasma, oral, 50 ug, Tmax,ss, 50 µg BID, steady state, n = 6, median (min–max)): 1.25 h
Tmax ([2]; human, plasma, oral, 50 ug, Tmax,ss, 50 µg QD, steady state, n = 16, median (min – max)): 1.25 h
AUC ([2]; human, plasma, oral, 70 ug, AUC0–τ,ss, 70 µg BID, steady state, τ 12 h, single subject): 25.2 ng·h/mL
Cmax ([2]; human, plasma, oral, 70 ug, Cmax,ss, 70 µg BID, steady state, single subject): 4.22 ng/mL
Tmax ([2]; human, plasma, oral, 70 ug, Tmax,ss, 70 µg BID, steady state, single subject): 1.5 h
AUC ([2]; human, plasma, oral, 100 ug, AUC0-τ,ss, 100 µg QD, steady state, τ 24 h, n = 7, mean (SD)): 48.6 ng·h/mL
Cmax ([2]; human, plasma, oral, 100 ug, Cmax,ss, 100 µg QD, steady state, n = 7, mean (SD)): 5.15 ng/mL
Tmax ([2]; human, plasma, oral, 100 ug, Tmax,ss, 100 µg QD, steady state, n = 7, median (min – max)): 1.5 h
AUC ([2]; human, plasma, oral, 300 ug, AUC0-τ,ss, 300 µg QD, steady state, τ 24 h, single subject): 181 ng·h/mL
Cmax ([2]; human, plasma, oral, 300 ug, Cmax,ss, 300 µg QD, steady state, single subject): 17.6 ng/mL
Tmax ([2]; human, plasma, oral, 300 ug, Tmax,ss, 300 µg QD, steady state, single subject): 4 h
Tmax [3]: 1 to 1.5 h
AUC(0-inf) ([3]; 30 ug): 17.3 ng·h/mL
AUC(0-t) ([3]; 30 ug): 15.9 ng·h/mL
Cmax ([3]; 30 ug): 0.949 ng/mL
Tmax ([3]; 30 ug): 1 h
AUC(0-inf) ([3]; 50 ug): 22.8 ng·h/mL
AUC(0-t) ([3]; 50 ug): 21.5 ng·h/mL
Cmax ([3]; 50 ug): 1.49 ng/mL
Tmax ([3]; 50 ug): 1.25 h
AUC(0-inf) ([3]; 100 ug): 42.6 ng·h/mL
AUC(0-t) ([3]; 100 ug): 41.2 ng·h/mL
Cmax ([3]; 100 ug): 2.65 ng/mL
Tmax ([3]; 100 ug): 1.5 h
AUC(0-inf) ([3]; 200 ug): 103 ng·h/mL
AUC(0-t) ([3]; 200 ug): 101 ng·h/mL
Cmax ([3]; 200 ug): 6.17 ng/mL
Tmax ([3]; 200 ug): 1.25 h
Dose proportionality of Cmax and AUC ([3]; single doses from 30 to 200 µg): approximately dose proportional
